One assay relates to EKVX. Description: Anticancer activity against human EKVX cells assessed as cell growth inhibition at 10 uM incubated for 48 hrs by sulforhodamine B assay. It counts as functional. The note with it: read-out: GI. A digest of the protocol:
(§1)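 NCI-60 screen: cell lines grown in RPMI 1640 with 5% FBS and 2 mM L-glutamine, plated in 96-well plates at 5,000–40,000 cells/well depending on doubling time. Each line has one single-dose arm at 10 µM and one dose-response arm giving GI50.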

The test system of the next assay is PC-3. The assay is described as follows: Anticancer activity against human PC-3 cells assessed as cell growth inhibition at 10 uM incubated for 48 hrs by sulforhodamine B assay. It counts as functional. The note with it: read-out: GI. In a few lines:
(§2)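 NCI DTP 60-cell-line screen run at National Cancer Institute. Cells grown in RPMI 1640 with 5% fetal bovine serum and 2 mM L-glutamine, seeded at 5,000–40,000 cells/well depending on doubling time. Single-dose screen at 10 µM gives growth percentage; dose-response series gives GI50.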
(In general: The SRB assay estimates cell density from bound dye.)

Another assay relates to COLO 205. Description: Anticancer activity against human COLO 205 cells assessed as cell growth inhibition at 10 uM incubated for 48 hrs by sulforhodamine B assay. It counts as functional. The note with it: read-out: GI. In a few lines: as §1
For another assay, the system named is CCRF-CEM. The assay is described as follows: Anticancer activity against human CCRF-CEM cells assessed as cell growth inhibition incubated for 48 hrs by sulforhodamine B assay. It counts as functional. A digest of the protocol: as §1
A further assay has as its system RXF 393. The assay is described as follows: Anticancer activity against human RXF 393 cells assessed as cell growth inhibition at 10 uM incubated for 48 hrs by sulforhodamine B assay. It counts as functional. The settings on record: read-out: GI. In a few lines: as §2
The subject of the next assay is SNB-75. The assay is described as follows: Anticancer activity against human SNB-75 cells assessed as cell growth inhibition at 10 uM incubated for 48 hrs by sulforhodamine B assay. It counts as functional. The settings on record: read-out: GI.
The subject of a further assay is Hs-578T. The assay is described as follows: Anticancer activity against human Hs-578T cells assessed as cell growth inhibition incubated for 48 hrs by sulforhodamine B assay. It counts as functional. A digest of the protocol:
as §1

Assay [1] relates to MDA-MB-468. Description: Anticancer activity against human MDA-MB-468 cells assessed inhibition of cell growth after 48 hrs by CellTiter-Glo luminescent assay. The settings on record: MDA-MB-468, 48 h. It counts as functional, cell-based. In a few lines:
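Cells grown in RPMI 1640 with 5% fetal bovine serum and 2 mM L-glutamine, seeded at 5,000–10,000 cells/well in 384-well plates, preincubated 2–3 h at 37°C, 5% CO2. DMSO stocks (20 mM) serially diluted 2-fold ten times, then added at 1:100. Exposure 48 h at 37°C. Viability read by CellTiter-Glo luminescence after 10 min at room temperature; IC50 derived.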
(In general: ATP-based viability assays read luminescence as a measure of living cells.)

For another assay, the system named is ACHN. The assay is described as follows: Anticancer activity against human ACHN cells assessed inhibition of cell growth after 48 hrs by CellTiter-Glo luminescent assay. It counts as functional, cell-based. A digest of the protocol:
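Renal lines grown in RPMI 1640 with 5% FBS and 2 mM L-glutamine, plated at 5,000–10,000 cells/well in 384-well plates and held 2–3 h at 37 °C, 5% CO2. Compounds were made as 20 mM DMSO stocks, given as ten 2-fold serial dilutions diluted 1:100 into cells, and incubated 48 h. Read-out was CellTiter-Glo luminescence after 10 min at room temperature.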

For assay [2], the system named is MDA-MB-468. The assay is described as follows: Anticancer activity against human MDA-MB-468 cells assessed as cell growth inhibition at 10 uM incubated for 48 hrs by sulforhodamine B assay. It counts as functional. The settings on record: read-out: GI. A digest of the protocol: as §2
The test system of the next assay is A549. The assay is described as follows: Anticancer activity against human A549 cells assessed as cell growth inhibition at 10 uM incubated for 48 hrs by sulforhodamine B assay. It counts as functional. The settings on record: read-out: GI. A digest of the protocol:
as §1

In the next assay the test system is 786-0. The assay is described as follows: Anticancer activity against human 786-0 cells assessed as cell growth inhibition incubated for 48 hrs by sulforhodamine B assay. It counts as functional. In a few lines: as §1
In the next assay the test system is OVCAR-5. Description: Anticancer activity against human OVCAR-5 cells assessed as cell growth inhibition at 10 uM incubated for 48 hrs by sulforhodamine B assay. It counts as functional. The settings on record: read-out: GI. In a few lines:
as §2

The next assay relates to M14. Description: Anticancer activity against human M14 cells assessed as cell growth inhibition incubated for 48 hrs by sulforhodamine B assay. It counts as functional. A digest of the protocol:
as §1

The next assay has as its system A498. Description: Anticancer activity against human A498 cells assessed inhibition of cell growth after 48 hrs by CellTiter-Glo luminescent assay. The settings on record: A498, 48 h. It counts as functional, cell-based. A digest of the protocol:
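Human tumour cells kept in RPMI 1640 with 5% FBS and 2 mM L-glutamine, seeded at 5,000–10,000 cells/well and left 2–3 h at 37°C, 5% CO2. Drugs taken from 20 mM DMSO stocks, serially halved ten times in DMSO, then added at 1:100 dilution. Cells exposed for 48 h at 37°C. Viability read by CellTiter-Glo luminescence after 10 min at room temperature.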

The test system of another assay is HL-60. Description: Anticancer activity against human HL-60 cells assessed as cell growth inhibition incubated for 48 hrs by sulforhodamine B assay. It counts as functional. In a few lines:
as §1

A further assay concerns OVCAR-3. The assay is described as follows: Anticancer activity against human OVCAR-3 cells assessed as cell growth inhibition at 10 uM incubated for 48 hrs by sulforhodamine B assay. It counts as functional. The settings on record: read-out: GI. A digest of the protocol: as §2
A further assay deals with TK-10. Description: Anticancer activity against human TK-10 cells assessed as cell growth inhibition at 10 uM incubated for 48 hrs by sulforhodamine B assay. It counts as functional. The note with it: read-out: GI.
For another assay, the system named is T47D. The assay is described as follows: Anticancer activity against human T47D cells assessed as cell growth inhibition at 10 uM incubated for 48 hrs by sulforhodamine B assay. It counts as functional. The note with it: read-out: GI.
A further assay deals with NCI-H460. Description: Anticancer activity against human NCI-H460 cells assessed as cell growth inhibition at 10 uM incubated for 48 hrs by sulforhodamine B assay. It counts as functional. The settings on record: read-out: GI. In a few lines:
as §2

By GI50 is commonly meant the concentration at which growth is held to half of that of the control. In general, IC50 refers to the concentration needed to halve the response being measured. A low value points to greater potency in that assay. For the compound `COc1cc(CBr)c(B2OC(C)(C)C(C)(C)O2)c(CBr)c1`, the inhibition of growth at 10 µM with EKVX, with PC-3, in the assay with COLO 205, in the assay with RXF 393, in the assay on SNB-75 and with MDA-MB-468 [2] was < 50% in each case. In addition, the inhibition of growth at 10 µM in the assay with A549, in the assay on OVCAR-5, in the assay with OVCAR-3, with TK-10, in the assay with T47D and in the assay with NCI-H460 was < 50% each time. The GI50 in the assay on CCRF-CEM, in the assay on Hs-578T, in the assay on 786-0, in the assay with M14 and with HL-60 was 2000 nM throughout. Also, the IC50 was determined as 9 µM in the assay with MDA-MB-468 [1], 20 µM with ACHN and 18.1 µM with A498.

The values are drawn from ChEMBL document CHEMBL5260806, “Hydrogen peroxide activated quinone methide precursors with enhanced DNA cross-linking capability and cytotoxicity towards cancer cells” (Eur J Med Chem, 2017).
